# In ChEMBL document CHEMBL1914438, “Synthesis and biological activity of novel N-cycloalkyl-(cycloalkylaryl)-2-[(3-R-2-oxo-2H-[1,2,4]triazino[2,3-c]quinazoline-6-yl)thio]acetamides” (2011):
# Key:
# Type in all cases: functional
# OVCAR-3 = assay: Growth inhibition of human OVCAR3 cells after 48 hrs by SRB assay; conditions: OVCAR-3, 48 h
# How it was run: (§1)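 NCI panel of about 60 human tumor lines, 48 h continuous exposure at five 10-fold dilutions from 10^-4 to 10^-8 M. SRB protein staining was read as absorbance at time zero, in untreated controls and at each concentration. GI50 is the concentration giving 50% lower net protein increase than controls. TGI is where Ti = Tz, and LC50 is 50% protein loss versus start.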
# Yamadazyma tenuis [1] = assay: Antifungal activity against Candida tenuis assessed as zone of inhibition at 0.5 mg/mL after 48 to 72 hrs by stiff-plate agar-diffusion method; conditions: read-out: DIZ
# Mycobacterium [2] = assay: Antibacterial activity against Mycobacterium luteum assessed as zone of inhibition at 0.1 mg/mL after 24 hrs by stiff-plate agar-diffusion method; conditions: read-out: DIZ
# RXF 393 [3] = assay: Growth inhibition of human RXF393 cells after 48 hrs by SRB assay; conditions: RXF 393, 48 h
# How it was run: (§2)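 NCI 60-cell-line human tumor panel. Cells were inoculated and preincubated for 24–48 h, then exposed continuously to compound for 48 h. Primary screen used a single 10^-5 M concentration. Growth was measured by sulforhodamine B protein staining, read spectrophotometrically, and reported as percent growth versus untreated controls. Selected compounds were also run at five 10-fold dilutions (10^-4 to 10^-8 M) to derive GI50 from time-zero-corrected absorbances.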
# CAKI-1 = assay: Cytotoxicity against human Caki1 cells assessed as cell growth at 10^-5 M after 48 hrs by SRB assay; conditions: CAKI-1, 48 h, read-out: Activity
# How it was run: (§3)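 NCI 60-cell-line one-dose primary screen: cells inoculated and preincubated 24–48 h, then test agent added at a single 10^-5 M concentration for a further 48 h. Endpoint is sulforhodamine B protein staining read spectrophotometrically. Reported as percent growth relative to untreated control cells.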
# EKVX = assay: Growth inhibition of human EKVX cells after 48 hrs by SRB assay; how it was run: as §1
# Mycobacterium [4] = assay: Antibacterial activity against Mycobacterium luteum assessed as zone of inhibition at 0.5 mg/mL after 24 hrs by stiff-plate agar-diffusion method; conditions: read-out: DIZ
# [5] = tested on: Photobacterium leiognathi; assay: Antibacterial activity against Photobacterium leiognathi Sh1 assessed as inhibition of bacterial luminescence at 0.025 mg/mL after 10 mins by bioluminometry-based acute action test; set-up: scale not given: the % may be the effect or the level left
# How it was run: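 Marine P. leiognathi Sh1 (Azov Sea shrimp isolate) diluted in chloride solution to 10^5 cells/mL; compounds suspended in DMSO mixed with 1 mL bacterial suspension. Acute test: 10 min at 25 °C, then bioluminescence measured by bioluminometer as % of compound-free control. Tetracycline reference.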
# RXF 393 [6] = assay: Cytotoxicity against human RXF393 cells assessed as cell growth at 10^-5 M after 48 hrs by SRB assay; conditions: RXF 393, 48 h, read-out: Activity
# How it was run: (§4)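 NCI human tumor cell line panel from nine cancer types. Each line was inoculated and preincubated 24–48 h, then exposed to a single concentration (10^-5 M) for 48 h. Growth was read by sulforhodamine B protein staining, measured spectrophotometrically. Value reported as percent growth of treated cells relative to untreated controls.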
# PC-3 = assay: Growth inhibition of human PC3 cells after 48 hrs by SRB assay; conditions: PC-3, 48 h; how it was run: as §1
# SK-MEL-5 = assay: Cytotoxicity against human SK-MEL-5 cells assessed as cell growth at 10^-5 M after 48 hrs by SRB assay; conditions: SK-MEL-5, 48 h, read-out: Activity; how it was run: as §4
# MCF7 = assay: Cytotoxicity against human MCF7 cells assessed as cell growth at 10^-5 M after 48 hrs by SRB assay; conditions: MCF7, 48 h, read-out: Activity; how it was run: as §3
# UO-31 = assay: Cytotoxicity against human UO31 cells assessed as cell growth at 10^-5 M after 48 hrs by SRB assay; conditions: UO-31, 48 h, read-out: Activity; how it was run: as §4
# MOLT-4 = assay: Growth inhibition of human MOLT4 cells after 48 hrs by SRB assay; conditions: MOLT-4, 48 h; how it was run: as §1
# U-251 = assay: Cytotoxicity against human U251 cells assessed as cell growth at 10^-5 M after 48 hrs by SRB assay; conditions: U-251, 48 h, read-out: Activity; how it was run: as §4
# UACC-62 = assay: Growth inhibition of human UACC62 cells after 48 hrs by SRB assay; conditions: UACC-62, 48 h; how it was run: as §2
# K562 = assay: Cytotoxicity against human K562 cells assessed as cell growth at 10^-5 M after 48 hrs by SRB assay; conditions: K562, 48 h, read-out: Activity; how it was run: as §3
# MDA-MB-435 = assay: Cytotoxicity against human MDA-MB-435 cells assessed as cell growth at 10^-5 M after 48 hrs by SRB assay; conditions: MDA-MB-435, 48 h, read-out: Activity; how it was run: as §3
# TK-10 = assay: Cytotoxicity against human TK10 cells assessed as cell growth at 10^-5 M after 48 hrs by SRB assay; conditions: TK-10, 48 h, read-out: Activity; how it was run: as §4
# HCT-15 = assay: Cytotoxicity against human HCT15 cells assessed as cell growth at 10^-5 M after 48 hrs by SRB assay; conditions: HCT-15, 48 h, read-out: Activity; how it was run: as §3
# ACHN = assay: Growth inhibition of human ACHN cells after 48 hrs by SRB assay; how it was run: as §1
# CCRF-CEM = assay: Growth inhibition of human CCRF-CEM cells after 48 hrs by SRB assay; how it was run: as §1
# MDA-MB-231 = assay: Cytotoxicity against human MDA-MB-231 cells assessed as cell growth at 10^-5 M after 48 hrs by SRB assay; conditions: MDA-MB-231, 48 h, read-out: Activity; how it was run: as §3
# Yamadazyma tenuis [7] = assay: Antifungal activity against Candida tenuis assessed as zone of inhibition at 0.1 mg/mL after 48 to 72 hrs by stiff-plate agar-diffusion method; conditions: read-out: DIZ
# IGROV-1 = assay: Cytotoxicity against human IGROV1 cells assessed as cell growth at 10^-5 M after 48 hrs by SRB assay; conditions: IGROV-1, 48 h, read-out: Activity; how it was run: as §3
# OVCAR-4 = assay: Growth inhibition of human OVCAR4 cells after 48 hrs by SRB assay; conditions: OVCAR-4, 48 h; how it was run: as §1
# 786-0 = assay: Growth inhibition of human 786-0 cells after 48 hrs by SRB assay; conditions: 786-0, 48 h; how it was run: as §1
# Staphylococcus aureus = assay: Antibacterial activity against Staphylococcus aureus assessed as zone of inhibition at 0.1 mg/mL after 24 hrs by stiff-plate agar-diffusion method; conditions: read-out: DIZ
# [8] = read-out: pLC50 (the source's name) (converted)
structure (smiles),measurement,setting,value
CCC1C2CCC(C2)C1NC(=O)CSc1nc2ccccc2c2nc(=O)c(-c3ccc(OC)cc3)nn12 (stereo not drawn),GI50,OVCAR-3,1.48 µM
same,CC50,OVCAR-3; [8],28.2 µM
same,TGI,OVCAR-3; read-out: pTGI (converted),5.62 µM
same,zone of inhibition at 500 µg/mL,Yamadazyma tenuis [1],0 mm
same,zone of inhibition at 100 µg/mL,Mycobacterium [2],0 mm
same,GI50,RXF 393 [3],1.48 µM
same,CC50,RXF 393 [3]; [8],17.4 µM
same,TGI,RXF 393 [3]; read-out: pTGI (converted),4.17 µM
same,growth at 10 µM,CAKI-1,36.1%
same,GI50,EKVX,1.95 µM
same,CC50,EKVX; [8],> 50.1 µM
same,TGI,EKVX; read-out: pTGI,> 50.1 µM
same,zone of inhibition at 500 µg/mL,Mycobacterium [4],0 mm
same,Activity,[5],38.5%
same,growth at 10 µM,RXF 393 [6],9.46%
same,GI50,PC-3,2.82 µM
same,CC50,PC-3; [8],> 50.1 µM
same,TGI,PC-3; read-out: pTGI (converted),24.5 µM
same,growth at 10 µM,SK-MEL-5,59.8%
same,growth at 10 µM,MCF7,48.2%
same,growth at 10 µM,UO-31,-12.7%
same,GI50,MOLT-4,1.62 µM
same,CC50,MOLT-4; [8],> 50.1 µM
same,TGI,MOLT-4; read-out: pTGI,> 50.1 µM
same,growth at 10 µM,U-251,-98.9%
same,GI50,UACC-62,3.55 µM
same,CC50,UACC-62; [8],> 50.1 µM
same,TGI,UACC-62; read-out: pTGI (converted),26.3 µM
same,growth at 10 µM,K562,39.2%
same,growth at 10 µM,MDA-MB-435,58.6%
same,growth at 10 µM,TK-10,13.8%
same,growth at 10 µM,HCT-15,67.9%
same,GI50,ACHN,1.91 µM
same,CC50,ACHN; [8],> 50.1 µM
same,TGI,ACHN; read-out: pTGI,> 50.1 µM
same,GI50,CCRF-CEM,2 µM
same,CC50,CCRF-CEM; [8],> 50.1 µM
same,TGI,CCRF-CEM; read-out: pTGI,> 50.1 µM
same,growth at 10 µM,MDA-MB-231,22.5%
same,zone of inhibition at 100 µg/mL,Yamadazyma tenuis [7],0 mm
same,growth at 10 µM,IGROV-1,17%
same,GI50,OVCAR-4,1.66 µM
same,CC50,OVCAR-4; [8],43.7 µM
same,TGI,OVCAR-4; read-out: pTGI (converted),6.31 µM
same,GI50,786-0,3.02 µM
same,CC50,786-0; [8],> 50.1 µM
same,TGI,786-0; read-out: pTGI (converted),15.8 µM
same,zone of inhibition at 100 µg/mL,Staphylococcus aureus,0 mm
